Activity calls are given as the source filed them. The rule behind the calls is not given here.
Tests used:
[1] = AUClast in Sprague-Dawley rat serum at 10 mg/kg, po administered as single dose by LC-MS/MS analysis; type: ADME, organism-based; design: dose 10 mg/kg, route oral, time 0 - last
How it was run: (§1)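 Male Sprague Dawley rats (250 ± 25 g), fasted overnight (12-16 h), n = 3 per time point; single 10 mg/kg dose orally by feeding needle, or iv from DMSO solution. Serum, prostate and hypothalamus collected up to 48 h post oral dose; hypothalamus from three rats pooled. LC-MS/MS (MRM, phenacetin internal standard), linear 5-400 ng/mL; noncompartmental and compartmental analysis.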

[2] = test system: Rattus norvegicus; assay: Toxicity in citral-induced prostatic hyperplasia Sprague-Dawley rat model assessed as effect on testis weight at 10 mg/kg, po administered once daily coadministered with citral for 21 days measured 24 hrs last post dose; type: organism-based; settings: in vivo
[3] = test system: Mus musculus; assay: Toxicity in Swiss albino mouse assessed as effect on locomotor activity at 20 mg/kg, po measured at 5 mins interval for 90 mins by open field test; type: organism-based; settings: in vivo
How it was run: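 Male Swiss albino mice in an activity chamber, infrared beam-break counting over 24 intervals of 5 min (120 min). Oral dosing after the 6th interval; six animals per group.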

[4] = Half life in Sprague-Dawley rat hypothalamus at 10 mg/kg, po administered as single dose by LC-MS/MS analysis; type: ADME, organism-based; how it was run: as §1
[5] = test system: Rattus norvegicus; assay: Anti-androgenic activity in citral-induced prostatic hyperplasia Sprague-Dawley rat model assessed increase in distinction between stromal and acinar compartments at 10 mg/kg, po administered once daily coadministered with citral for 21 days measured 24 hrs last post dose by hematoxyline and eosin stainig based light microscopic analysis; type: functional, organism-based
How it was run: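 Adult male Sprague-Dawley rats (250-280 g, n = 5), citral 100 mg/kg orally once daily for 28 days. From day 8, compound or flutamide at 10 mg/kg orally once daily for the remaining 21 days. Prostate weight is expressed relative to the citral group (100%). Prostates fixed in 10% formalin; 5 μ sections stained with H&E, examined by light microscopy.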

[6] = Tmax in Sprague-Dawley rat hypothalamus at 10 mg/kg, po administered as single dose by LC-MS/MS analysis; type: ADME, organism-based; how it was run: as §1
[7] = Ratio of drug level in hypothalamus to serum in Sprague-Dawley rat at 10 mg/kg, po administered as single dose by LC-MS/MS analysis; type: ADME, organism-based; how it was run: as §1
[8] = test system: Hypothalamus; assay: Volume of distribution at steady state in Sprague-Dawley rat hypothalamus at 10 mg/kg, po administered as single dose by LC-MS/MS analysis; type: ADME, organism-based; settings: in vivo; how it was run: as §1
[9] = AUClast in Sprague-Dawley rat serum at 10 mg/kg, iv administered as single dose by LC-MS/MS analysis; type: ADME, organism-based; design: dose 10 mg/kg, route intravenous, time 0 - last; how it was run: as §1
[10] = test system: Mus musculus; assay: Anti-depressant like activity in Swiss albino mouse assessed as reduction in immobility time at 20 mg/kg, po administered 60 mins prior to test measured for 5 mins by forced swim test relative to control; type: functional; design: scale not given: the % may be the effect or the level left
How it was run: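 Male Swiss albino mice (20-25 g); compound 20 mg/kg, imipramine 60 mg/kg or fluoxetine 20 mg/kg given orally in 1% gum acacia (10 mL/kg). After 60 min: 15 min pre-swim in a water cylinder (10 cm depth, 25 ± 1 °C), then retest at 24 h. Immobility recorded for 5 min after 1 min acclimatization; N = 7-9, mean ± SEM, unpaired t-test.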

[11] = test system: Hypothalamus; assay: Clearance in Sprague-Dawley rat hypothalamus at 10 mg/kg, po administered as single dose by LC-MS/MS analysis; type: ADME, organism-based; settings: in vivo; how it was run: as §1
[12] = Half life in Sprague-Dawley rat prostate at 10 mg/kg, po administered as single dose by LC-MS/MS analysis; type: ADME, organism-based, Prostate gland; how it was run: as §1
[13] = Tmax in Sprague-Dawley rat serum at 10 mg/kg, po administered as single dose by LC-MS/MS analysis; type: ADME, organism-based; how it was run: as §1
[14] = test system: Rattus norvegicus; assay: Toxicity in citral-induced prostatic hyperplasia Sprague-Dawley rat model assessed as effect on seminal vesicle weight at 10 mg/kg, po administered once daily coadministered with citral for 21 days measured 24 hrs last post dose; type: organism-based; settings: in vivo
[15] = Cmax in Sprague-Dawley rat hypothalamus at 10 mg/kg, po administered as single dose by LC-MS/MS analysis; type: ADME, organism-based; design: dose 10 mg/kg, route oral; how it was run: as §1
[16] = test system: Hypothalamus; assay: AUClast in Sprague-Dawley rat hypothalamus at 10 mg/kg, po administered as single dose by LC-MS/MS analysis; type: ADME, organism-based; settings: in vivo; how it was run: as §1
[17] = test system: PC-3; assay: Cytotoxicity against human PC3 cells after 24 hrs by MTT assay; type: functional, cell-based; settings: PC-3, 24 h

AUC(0-t) [1]: 900 ng·h/mL | half-life [4]: 129 h | Tmax [6]: 1 h | Kp [7]: 4.6 | Vdss [8]: 6.6 g/kg | AUC(0-t) [9]: 2500 ng·h/mL | CL [11]: 0.8 g/h/kg | half-life [12]: 155 h | Tmax [13]: 1 h | Cmax [15]: 461 ng/g | AUClast [16]: 4.2 µg·h/g
SMILES: c1ccc(N2CCN(CCCN3CCN(c4ccccn4)CC3)CC2)nc1
Activity [2]: Non-Toxic | Activity [3]: Non-Toxic | Activity [5]: Active | Activity [10]: 69.4% | Activity [14]: Non-Toxic | EC50 [17]: > 80 µM
